# Most compounds without a hit are left out; they make up all but 4.6% or so of the library.
# Arbovirus inh: antivirals against arbovirus infection; 0.37% of 200,000 active; arbovirus infection cell-based antiviral screen; AID 1251; inhibition, % at 10 µM; in the data active = inhibition above about 30%
# Hck Nef HTS: blocks Nef-activated human Hck kinase; P08631; Recombinant Hck-YEEI plus Nef, Z-Lyte FRET kinase assay; inhibition, % at 20 µM; 0.68% of 220,000 active; AID 463187;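 active = Hck-Nef kinase inhibition above about 50%, limit read from the data; inactive = inhibition below that limit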
# WT yeast gro inh: growth inhibition of WT yeast, mitochondrial fusion screen. mitochondrial fusion phenotypic screen, WT strain. 2.1% of 190,000 active. AID 1362. inhibition, % at 10 µM; in the data active = inhibition above about 58%; tested in S. cerevisiae
# NCF1 inh: p47phox (human) inhibition; P14598; p47phox/p22phox peptide binding, fluorescence polarization, 2 h; inhibition, % at 24.7 µM; 0.53% of 220,000 active;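 active = inhibition above about 30%, limit read from the data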
# Target sequence (P14598 whole entry, looked up): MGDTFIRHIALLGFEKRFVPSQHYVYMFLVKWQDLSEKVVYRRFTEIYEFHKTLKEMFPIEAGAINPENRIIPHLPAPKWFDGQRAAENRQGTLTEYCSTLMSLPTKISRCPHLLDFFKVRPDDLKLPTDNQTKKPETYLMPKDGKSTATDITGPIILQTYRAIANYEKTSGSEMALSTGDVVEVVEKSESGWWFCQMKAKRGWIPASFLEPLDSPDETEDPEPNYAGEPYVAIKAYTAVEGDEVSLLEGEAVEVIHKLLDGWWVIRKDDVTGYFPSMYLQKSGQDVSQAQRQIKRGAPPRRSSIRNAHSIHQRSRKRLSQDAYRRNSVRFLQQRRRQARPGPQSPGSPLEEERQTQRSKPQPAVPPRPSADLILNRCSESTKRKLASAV
# Biofilm kill mix: mixture kills Candida albicans biofilm cells. AID 1242. inhibition, % at 7.6 µM. C. albicans biofilm persisters + clotrimazole, fluorescence viability; primary screen in compound mixtures of four per well. 0.02% of 120,000 active;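 active = inhibition above 30.3% in the primary screen of four-compound pools, then above 30% when the compound was retested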;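 note: compounds exposed to preformed 24 h biofilms for 48 h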
#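 Test system: C. albicans biofilms. Buffer or medium: RPMI/MOPS medium, pH 7.0. Timing: 48 h compound exposure at 37 °C. Technique: Alamar Blue fluorescence. Evaluation: percent inhibition of biofilm viability.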
# RAM network inh: inhibitors of the yeast RAM network. S. cerevisiae dse1pr::URA3 reporter, 5-FOA growth OD615, 2 d; analog-sensitive cbk1-as2 kinase mutant strain. inhibition, % at 50 µM. 1.8% of 190,000 active. AID 868;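 active = inhibition above a set limit, 3 SD over mean compound inhibition, cut at about 8.4% in these data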;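 note: inhibition rescues growth on 5-FOA so higher OD means more RAM inhibition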
# Numbers stand for hits; 0 = inactive; - = not tested or not shown.
SMILES,Arbovirus inh,Hck Nef HTS,WT yeast gro inh,NCF1 inh,Biofilm kill mix,RAM network inh
CCN(CC)S(=O)(=O)c1cccc(C(=O)Nc2cc(C)cc(C)c2)c1,0,0,0,0,-,8.5
COc1cc(/C=C/C(=O)Nc2nnc(C(C)(C)C)s2)cc(OC)c1OC,31,0,0,0,0,0
CCCCc1ccc(NC(=O)COc2ccc(C(=O)Nc3ccccc3OCC)cc2)cc1,0,0,0,0,0,8.7
O=C(NC(=S)NCC1CCCO1)c1ccc(Br)o1 (stereo not given),0,0,0,0,0,0
O=C(COc1ccccc1)Nc1nnc(-c2ccc3c(c2)CCCC3)o1,0,0,0,167.9,-,0
COc1ccc(-c2csc(Nc3ncccc3C)n2)cc1OC,41,0,0,0,-,0
C=CCN(CC=C)C(=S)NC(=O)/C=C/c1ccccc1,0,0,0,0,0,0
C(=N\Nc1nc(N2CCCCC2)nc(N2CCCCC2)n1)/c1c[nH]c2ccccc12,0,0,63,0,0,0
CCCCCn1c(N)c(-c2nc3ccccc3o2)c2c([N+](=O)[O-])nn(C)c(=O)c21,0,0,0,37.8,0,0
Cc1csc(NC(=O)CN2C(=O)C3CC=CCC3C2=O)n1 (stereo not given),31,0,0,0,-,0
CCOC(=O)C1CCCN(c2ccc(NC(=O)c3snc4c(=O)[nH]c(C)nc34)cc2)C1 (stereo not given),0,0,0,0,-,9.8
O=C(CCc1nnc(Cc2c[nH]c3ccccc23)o1)NC(C1CC1)C1CC1,0,0,0,0,0,0
O=C1C2C(C(=O)N1/N=C/c1cc(Br)cc([N+](=O)[O-])c1O)C1C=CC2C12CC2 (stereo not given),0,0,0,0,-,0
COc1cc(C2SC(C)C(=O)N2CCc2ccccc2)cc(OC)c1OC (stereo not given),0,0,0,0,0,0
CC(=O)Nc1cccc(NC(=O)c2cc(-c3cccnc3)nc3ccc(Cl)cc23)c1,0,0,0,0,0,9.3
CCOC(=O)Nc1csnn1,-,0,-,0,0,-
CCCCCCCCCS(=O)(=O)N/N=C/c1cccc([N+](=O)[O-])c1,0,0,88.4,0,-,8.7
Cc1ccc(S(=O)(=O)Nc2ccccc2-c2ccccc2NS(=O)(=O)c2ccc(C)cc2)cc1,0,0,62,0,-,0
Cn1cccc1C(=O)OCC(=O)N1c2ccccc2NC(=O)C1(C)C,0,0,0,0,0,0
CCN(CC)S(=O)(=O)c1cccc(NC(=O)C(=O)c2c(-c3ccccc3)cc3ccccn23)c1,0,0,0,0,-,9.9
Cc1nc2ccc(NC(=O)c3cccc(S(=O)(=O)N4CC(C)OC(C)C4)c3)cc2s1 (stereo not given),0,0,0,0,-,0
Nc1cc(=O)[nH]c(=O)n1-c1cccc(F)c1,0,0,0,0,0,0
C/C(=N\N1CCN(c2ccccc2)CC1)c1ccncc1,0,0,0,0,0,0
COc1ccc(/C=C/C(=O)Nc2ccccc2C(=O)O)cc1,51,0,0,0,0,0
CC1=NN(c2ccc(Cl)cc2)C(=O)/C1=C\c1cccn1-c1ccc(S(N)(=O)=O)cc1,0,0,81,0,0,0
SMILES,Arbovirus inh,Hck Nef HTS,WT yeast gro inh,NCF1 inh,Biofilm kill mix,RAM network inh
Cc1ccc(NC2=C/C(=N/S(=O)(=O)c3cccs3)c3ccccc3C2=O)cc1,0,0,0,0,0,0
N#Cc1c(NC(=O)CSc2nc3c(c(C(F)(F)F)n2)CCc2ccccc2-3)sc2c1CCCC2,0,0,0,0,-,0
O=C(Nc1nc2ccccc2s1)C1CC(=O)N(c2ccc(F)cc2)C1 (stereo not given),0,0,0,0,-,0
Cc1oc2cc(O)cc(O)c2c(=O)c1-c1ccc2c(c1)OCCCO2,0,0,0,0,-,0
Cc1ccc(CSc2nn3c(=O)c(C)nnc3s2)cc1,0,0,0,0,0,0
CCOC(=O)CC(=O)CSc1nc(-c2cccnc2)cc(C)c1C#N,0,0,60,0,-,0
Clc1ccc(-c2nc(N3CCCCC3)nc3ccccc23)cc1,0,0,59,0,0,0
CC1(C)Cc2c(C#N)c(OCC(=O)c3ccc(Cl)cc3)nc(-c3ccco3)c2CO1,0,0,0,0,-,0
Cc1cccc(C)c1NC(=S)/N=C/N(C)C,0,0,0,91,0,0
CCCCCCCCCCCC(=O)c1c(O)cccc1O,0,0,95,0,0,0
CCCCC#Cc1cncc(C(=O)N/N=C/c2cccc(OC)c2)c1,-,0,-,0,0,-
O=C(N/N=C/c1ccccc1Cl)c1nc2ccc([N+](=O)[O-])cc2c(=O)[nH]1,0,0,0,0,0,10.2
COC(=O)c1ccc(NC(=O)NC2CCCCC2)cc1,0,0,0,0,0,0
Cc1ccc2nc(NC(=O)CN3C(=O)C4CC=CCC4C3=O)sc2c1 (stereo not given),0,0,0,0,0,0
Nn1cnc2c(c1=O)C1(CCCCC1)Cc1ccccc1-2,0,0,0,0,0,0
CCCCNC(=O)Nc1ccc(C2SCCS2)cc1,-,0,-,0,0,-
Cc1c(C(=O)NN2CCCCC2)nn(-c2ccc(Cl)cc2Cl)c1-c1ccc(I)cc1,0,-,81,0,-,-
COc1ccc(CCC(=O)NC2=NCCS2)cc1OC,0,0,0,0,0,0
Cc1ccc(C(=O)Nc2nc(-c3cccnc3)cs2)o1,0,0,0,0,-,0
CSCCC1NC(=O)N(CC(=O)N2N=C(c3ccc(Cl)cc3)CC2c2ccco2)C1=O (stereo not given),0,0,0,0,0,0
COc1ccc(C(C)=O)cc1COC(=O)CNC(=O)c1cc(C)cc(C)c1,0,0,0,0,0,0
CC(=O)Nc1ccc(C(=O)OCC(=O)NC(=O)NC2CCCCC2)cc1,0,0,0,133.3,-,0
Cc1ccc(C(=O)NCC(=O)OCC(=O)NCCc2ccccc2)s1,0,0,0,0,0,0
Cc1cc(=O)oc2c(CN(CC(C)C)CC(C)C)c(O)ccc12,0,63,0,0,-,0
Fc1ccccc1NC(=S)Nc1ccc(Br)cc1,0,0,61.7,0,0,0
SMILES,Arbovirus inh,Hck Nef HTS,WT yeast gro inh,NCF1 inh,Biofilm kill mix,RAM network inh
O=C(O)c1csc(-c2ccc(Cl)cc2)n1,0,0,0,65.0,0,0
Brc1ccc(-c2nnc(-c3ccccc3)c(N3CCSCC3)n2)cc1,0,0,63,0,-,0
CC(=O)N1C(=O)C2(C(C#N)=C(N)Oc3n[nH]c(-c4ccccn4)c32)c2ccccc21 (stereo not given),0,0,0,150.6,-,0
CCCCCCCCCCCCCCCC(O)C(N)CO (stereo not given),0,0,0,84.3,0,0
COc1ccc(C(=O)NN(C)c2nc(-c3ccccc3)nnc2C(F)(F)F)cc1,0,0,64,0,-,0
OCCN=Cc1c(O)[nH]c2ccccc12,0,0,0,0,-,0
CC(=O)N1CCN(C(=O)CSc2nc3c(cnn3-c3ccccc3)c(=O)[nH]2)CC1,0,0,0,0,-,0
CCCCCCCN=CC1=C(O)CC(c2ccccc2)CC1=O (stereo not given),0,0,0,0,0,0
Cc1cc(OC2CCCCC2)nc(-c2ccccc2O)n1,0,0,0,0,-,0
